This excerpt belongs to a sample that is enriched for hits.
Fibroblast inh: blocks proliferation of human lung fibroblasts; LL 47 human lung fibroblast viability, ATP luminescence; hits give low values; 85,000 compounds, 1.1% hits; AID 719; viability, % at 10 µM;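 active = viability at or below 50% in the single dose screen; inactive = viability above 50%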;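 note: compound exposure lasted 72 h before the ATP readout; 100% = median luminescence of untreated cell-only wells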
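Material: human LL 47 lung fibroblast cells; quantity: 1,150 cells/well; medium: IMEM plus 15% FBS; doses: 0.1% DMSO in all compound wells; timing: overnight attachment after seeding, then 72 h compound exposure at 37 °C; detection: CellTiter-Glo luminescence; measure: % viability of median cell-only signal; controls: cell-only wells, no compound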
HCT116 bCat-KO: beta-catenin-lacking colon tumor cell growth suppression; 140,000 compounds, 1.5% hits; HCT116 beta-catenin knockout viability, CellTiter-Glo, 60 h; hits give low values; viability, % at 10 µM;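 active = viability at or under a set limit, the compound median less 4 SD, cut at about 6% in these data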;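 note: 0% = Hyamine 1622 control at 20 µM and 100% = untreated cell control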
HUVEC prolif 384: blocks proliferation of human endothelial cells; viability, % at 10 µM (by protocol); 86,000 compounds, 1.1% hits; HUVEC proliferation, CellTiter-Glo luminescence, 72 h; hits give low values; AID 648;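 active = viability at or below 30%; inactive = viability above 30%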;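 note: 100% = median luminescence of DMSO-only cell control wells on each plate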
Candida biofilm: kills Candida albicans biofilms; C. albicans biofilm + clotrimazole, Alamar Blue; inhibition, % at 6 µM; 85,000 compounds, 0.14% hits;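 active = inhibition above 20%; inactive = inhibition below 20%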;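 note: preformed 24 hr biofilms exposed to compound for 48 hr; 0% = biofilm without compound and 100% = blank killed by clotrimazole plus chlorhexidine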
PTEN del growth: suppresses growth of cells with PTEN deletion. HCT116 PTEN-null viability, CellTiter-Glo, 60 h; hits give low values. viability, % at 10 µM. 140,000 compounds, 1.2% hits. AID 827;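 active = viability at or below a set limit, 4 SD under the median of all tested compounds, cut at about 3.7% in these data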;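 note: PTEN knockout HCT116 line with beta catenin targeted HCT116 as companion control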
H69AR inhibit: blocks growth of human H69AR lung tumor cells; H69AR lung tumor viability, ATP luminescence, 72 h; hits give low values; viability, % at 10 µM; 85,000 compounds, 6% hits;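 active = viability at or below 40%; inactive = viability above 40%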;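 note: multidrug resistant small cell line overexpressing MRP-1 efflux transporter; 100% = mean luminescence of untreated control wells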
Active calls of the source: *; . = not tested or not shown.

SMILES	Fibroblast inh	HCT116 bCat-KO	HUVEC prolif 384	Candida biofilm	PTEN del growth	H69AR inhibit
COC(=O)C[N+](C)(C)CC#Cc1ccccc1	.	110	.	.	106	.
O=C(OCC(=O)N1CCN(C(=O)c2ccco2)CC1)c1cc(-c2ccc(Cl)c(Cl)c2Cl)nc2ccccc12	104	58	6.3*	8	34	0.9*
CC1CCN(S(=O)(=O)c2ccc3c(c2)oc(=O)n3CC(=O)N2CCc3ccccc3C2)CC1	86	85	92	11	90	18*
CC(=O)CCS(=O)(=O)c1ccc(NC(C)=O)cc1	93	102	97	6	107	0.2*
COCCNC(=O)NC1(C(F)(F)F)Oc2ccc(Cl)cc2O1 (stereo not given)	63	58	57	5	63	34*
Cc1ccc(-c2noc(-c3cccs3)n2)cc1	86	93	87	2	86	40*
Cc1c(NC(=O)C(C)N2CC(C)OC(C)C2)c(=O)n(-c2ccccc2)n1C (stereo not given)	96	98	100	8	103	95
Cc1c(Cl)cccc1Nc1nc(N)nc(CSc2ncccn2)n1	85	82	100	5	79	1.4*
CC1(C)C(C=C(Cl)Cl)C1C(=O)Nc1ccc([N+](=O)[O-])cc1 (stereo not given)	.	3.9*	.	.	2.4*	.
Cc1ccc(S(=O)(=O)c2ccc(Cl)cc2)cc1S(=O)(=O)N(C)CC(=O)O	.	97	.	.	93	.
COc1ccc(/C=N/n2cnnc2)cc1COc1ccccn1	103	100	108	6	98	101
N#Cc1nc(-c2ccc(OCc3ccccc3Cl)cc2)oc1NCCCn1ccnc1	62	25	2.6*	.	19	94
CCN1CCN(c2ncc(C(=O)Nc3cc(Cl)ccc3OC)c3ccccc23)CC1	68	32	19*	-1	36	12*
CC1(C)C(c2ccccn2)=[N+]([O-])C(C)(C)N1O	96	94	98	2	97	92
O=c1cc(Nc2ccc3c(c2)OCCO3)[nH]c(=O)n1C1CCCCC1	64	28	57	5	23	18*
CCc1ccc(Nc2cc(=O)n(C3CCCCC3)c(=O)[nH]2)cc1	85	72	69	3	98	16*
O=C(COc1ccc(Cl)cc1)N/N=C/CCc1ccccc1	.	105	.	.	103	.
CN(C)CCN(C)Cc1ccccc1Sc1cccc2ccccc12	.	1.2*	.	.	1.5*	.
CCC(=O)OCCNc1cc(Sc2nc3ccccc3[nH]2)c2nonc2c1[N+](=O)[O-]	.	1.7*	.	.	1.5*	.
CN(C)c1ccc(NC(=O)CSc2nc(N)c(C(=O)Nc3ccc(N(C)C)cc3)s2)cc1	88	42	94	5	47	83
CN(C)CCCN(C(=O)c1ccc2c(c1)CCCC2)c1nc2ccc(F)cc2s1	.	8	.	.	2.7*	.
CC(=O)Nc1ccc(Nc2ncnc3c2cnn3-c2cccc(C)c2)cc1	.	88	.	.	91	.
CCOC(=O)CN1C(=O)C2Cc3ccccc3CN2C1=S (stereo not given)	.	95	.	.	101	.
O=C(CSc1ncnc2sc3c(c12)CCCCC3)NCc1ccco1	71	27	59	5	27	27*
Cc1ccc(-c2nc(SCC(=O)NCC3CCCO3)c(-c3ccccc3)[nH]2)cc1 (stereo not given)	.	77	.	.	80	.
SMILES	Fibroblast inh	HCT116 bCat-KO	HUVEC prolif 384	Candida biofilm	PTEN del growth	H69AR inhibit
O=C1C2CC=CCC2C(=O)N1c1ccc(Cc2ccncc2)cc1 (stereo not given)	102	97	104	6	93	96
Cc1cc(NC(=O)CSc2nc(-c3ccco3)cc(C(F)(F)F)n2)no1	.	9	.	.	12	.
Cc1ccccc1N(CC(=O)N/N=C/c1cc(Br)c(C)o1)S(C)(=O)=O	.	104	.	.	101	.
CC(=O)Nc1c(C)ccc(CNC(=O)COc2cc(C)ccc2C)c1C	.	94	.	.	107	.
O=C(CCn1c(=O)sc2ccccc21)NCc1ccc2c(c1)OCO2	.	80	.	.	92	.
COc1cc(C)c(C(C)C)cc1S(=O)(=O)n1cnc(C)c1	56	24	43	1	28	34*
O=C(Nc1ccc(Br)cc1)c1ccc(N2C(=O)C3CC=C(Cl)CC3C2=O)cc1 (stereo not given)	92	89	36	9	85	25*
O=C(Nc1ccc(Cl)cc1)Nc1ccc2c(c1)N1CCN=C1S2	102	25	62	3	27	35*
Cc1ccccc1N=Cc1cccc(O)c1O	.	58	.	.	63	.
CCc1nc(NCCCCCO)c2nnn(Cc3ccccc3F)c2n1	97	88	104	3	91	84
O=c1oc2ccccc2n1CSC1=NCCS1	85	87	54	-1	95	21*
CCc1ccc(N2C(=O)C(Cl)=C(N3CCOCC3)C2=O)cc1	.	94	.	.	89	.
COc1ccc(-c2nn(-c3ccccc3)cc2C(=O)O)cc1OC	108	88	104	1	91	96
Cc1cc(NCCCn2ccnc2)n2ncc(-c3ccc(Cl)cc3)c2n1	22*	8	9.4*	3	5	19*
COc1ccc2c(c1)C(=O)[C@@H](O)[C@H](c1ccc(OC)c(Br)c1)O2	.	11	.	.	11	.
CC1CN(C(=O)c2ccc(N3CCCCC3)c([N+](=O)[O-])c2)CC(C)O1 (stereo not given)	.	103	.	.	99	.
Cc1onc(-c2ccccc2)c1C(=O)N1CCc2ccccc21	.	80	.	.	98	.
CC(NC(=O)CCc1ccccc1)c1cc2c(cc1Cl)OCCO2 (stereo not given)	.	84	.	.	82	.
C/C(=N\n1nnnc1Nc1ccccc1)c1ccc(N)cc1	125	110	100	7	92	89
O=C1C=C(Nc2ccccc2O)c2ccccc2C1=O	13*	2.3*	4.7*	5	1.8*	7.9*
CCSc1nc2ccccc2n1C(=O)/C=C\c1ccc(OC)c(OC)c1	.	1.7*	.	.	6	.
CNC(=O)C1=C(C)n2c(nc3ccccc32)NC1c1ccc(OC)cc1 (stereo not given)	.	91	.	.	94	.
N#Cc1cccc(NC(=S)Nc2ccccc2)c1	.	93	.	.	99	.
O=C(N/N=C/c1ccc([N+](=O)[O-])s1)c1ccccc1Br	63	1.9*	62	11	1.8*	16*
CCCOc1c(Br)cc(/C=N/O)cc1OC	98	109	63	4	94	30*
O=C(Nc1cnn(Cc2ccc(Cl)cc2Cl)c1)c1cc(-c2cccs2)on1	97	100	66	7	86	19*
Cc1cc(C)nc(NS(=O)(=O)c2ccc(NC(=O)c3ccc(S(=O)(=O)N4CCOCC4)cc3)cc2)n1	.	86	.	.	98	.
O=C1S/C(=C/c2ccccc2F)C(=O)N1CCN=C1NS(=O)(=O)c2ccccc21	.	99	.	.	101	.
COc1ccc(-c2c3c(=O)n(C)c(=O)n(C)c3c3nnc4ccccc4n23)cc1	100	.	101	9	.	78
COc1ccc(OC)c(Nc2ncnc3c2cnn3-c2cccc(C)c2)c1	61	25	51	6	26	23*

Screens: PubChem, several laboratories
